# Reference: PubChem BioAssay
# A number with no mark means an inactive call. Results filed as inconclusive are left out. Active and inactive are the calls of the source.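 Rule for the calls, unless noted: active = cell viability at or below a set limit in both duplicate runs, the limit being the all-compound median minus 4 SD (cut at about 23% in these data, passing the limit was not always enough); inconclusive = no clear call, values can overlap the other calls; inactive = the rest.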
# Legend:
# [1] = S. cerevisiae growth inhibition in permissive medium (OD615), pilot counter-assay for S. cerevisiae lifespan shortening project, permissive growth control (AID 705;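 active = growth inhibition above 25% in both replicates, a cutoff set 3 SD above the mean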); details: OD615, 24 h, at 10 µM, stronger effect = higher value
# Procedure, shortened: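 System: Engineered DeaD yeast | Buffer or medium: SC raffinose/galactose permissive medium | Doses: 10 µM single dose, 0.25% DMSO | Times: 24 h exposure, 30 °C | Measured by: OD615 turbidity read | Read-out: Yeast growth inhibition indicated by reduced 24 h OD615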
# [2] = S. cerevisiae growth inhibition in restrictive medium, OD615, pilot screen, restrictive growth control, yeast lifespan reduction project (AID 706;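 active = growth inhibition above a set limit, 3 SD over mean compound inhibition, in both replicates, cut at about 43% in these data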;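 note: modified DeaD lifespan yeast strain shifted to restrictive glucose medium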); details: OD615, 48 h, at 10 µM, stronger effect = higher value
# Procedure, shortened: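 Assay system: engineered S. cerevisiae DeaD strain; Buffer or medium: CSMM-D glucose medium; Dosing: 10 µM compound, 0.25% DMSO; Times: cell pre-growth 4 h, compound exposure 48 h, 30 °C; Detection: absorbance (optical density) measured at 615 nm.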
# [3] = doxorubicin toxicity protection in MRP-1 cells – H69AR cells, CellTiter-Glo, duplicate, MRP-1 activator project, pilot screen (AID 807;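 active = viability increase at or above a cutoff of the median across tested compounds plus 3 SD, cut at about 8.5% in these data, passing the limit was not always enough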;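 note: compound pretreatment 18-22 h then 72 h combined with doxorubicin; 0% = doxorubicin alone and 100% = vehicle without doxorubicin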); details: H69AR viability with doxorubicin, CellTiter-Glo luminescence; at 10 µM; stronger effect = higher value
# [4] = viability of HCT116 without oncogenic beta-catenin – human colon tumor cells, pilot screen (AID 823); details: HCT116 beta-catenin knockout viability, CellTiter-Glo, 60 h; at 10 µM; stronger effect = lower value;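 note: 0% = wells killed by 20 µM Hyamine and 100% = untreated DMSO cell wells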
# [5] = viability of PTEN-null HCT116 cells – cell-based, HCT116 clonal line, CellTiter-Glo, pilot screen (AID 824;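 active = viability at or below 27.92% in each of two runs, the all-compound median minus 4 SD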;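 note: 0% = 20 µM Hyamine control and 100% = vehicle cell control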); details: HCT116 PTEN-deleted viability, 60 h, at 10 µM, stronger effect = lower value
# [6] = RAM pathway blockade in budding yeast – dse1pr::URA3 reporter, 5-FOA selection, pilot screen (AID 869;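 active = inhibition over a set limit, the all-compound mean plus 3 SD, in both replicate runs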;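 note: 0% = DMSO wells with no growth and 100% = 10 µM 1-NA-PP1 with full growth; RAM network block rescues cells from 5-FOA so hits raise OD615 growth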); details: S. cerevisiae dse1pr::URA3 5-FOA growth, OD615, 2 d; at 10 µM; stronger effect = higher value; strain carries analog-sensitive mutant Cbk1 kinase
# [7] = RAM signaling pathway blockade in yeast – S. cerevisiae, Pdr1DBD-CYC8 efflux-inhibited sensitized strain, primary screen (AID 1298;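 active = RAM network inhibition above 8.4% in each of two replicates, 3 SD over the compound average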;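 note: 0% = DMSO untreated cells without growth and 100% = 10 µM 1-NA-PP1 full growth; higher means more yeast growth rescued from 5-FOA killing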); details: S. cerevisiae cbk1-as DSE1-URA3 strain, 5-FOA growth OD615, 2 d; at 50 µM; stronger effect = higher value
Structure (SMILES),growth inhibition [1] [%],growth inhibition [2],viability increase [3] [%],viability [4] [%],viability [5] [%],inhibition [6] [%],RAM network inhibition [7] [%]
Cn1cnnc1SCC(=O)c1ccc2c(c1)CCCC2,-1.79,12.5%,-1.07,105,96.6,0.17,4.35
O=C(CCCn1c(=O)oc2ccccc21)N1CCc2ccccc2C1,-8.29,-14.1%,-4.06,94.3,95.2,1.48,4.82
Cc1cc(C)c(NC(=O)CN2CCN(C)CC2)c(C)c1,-1.99,4.72%,-1.53,112,92.3,2.21,1.38
Cc1nn(C(=O)CN2C(=O)c3ccccc3C2=O)c(C)c1Br,-4.13,3.1%,-1.05,101,103,0.84,4.29
Cn1c(Cn2c(=O)sc3ccccc32)nnc1SCc1cccnc1,-3.75,2.86%,-1.44,96.6,97.1,1.83,5.33
Cn1c(=O)[nH]c(=O)c2c1nc(N1CCCC1)n2CC(O)COc1ccccc1 (configuration not stated),-10.3,-7.92%,-2.57,100,102,2.5,1.94
CC(=NCc1ccccc1)C1=C(O)COC1=O,5.52,8.4%,-1.47,100,92.7,1.06,4.28
CCc1nnc(NC(=O)c2ccc(S(=O)(=O)N(CCOC)CCOC)cc2)s1,-9.86,-3%,3.39,115,107,0.77,1.29
COCc1cc(=O)n2[nH]c(-c3cccc(Br)c3)cc2n1,-25.1,-16.1%,-2.23,92.9,86.7,0.76,5.82
Cc1nc2sc(C(c3ccc(Cl)cc3)N3CCN(CCO)CC3)c(O)n2n1 (configuration not stated),7.67,4.92%,-2.42,97,90.2,1.82,1.58
Cc1cc(C(F)(F)F)nc(NCc2ccc(F)cc2)n1,-1.39,-13%,-1.57,90.5,86.7,1.39,0.79
CCCOC(=O)C1C2C=CC3(CN(c4ccc(Cl)c(F)c4)C(=O)C13)O2 (configuration not stated),4.25,0.67%,-2.67,93.4,86.5,-0.06,1.54
COc1ccc(-c2nc(-c3ccc(NC(=O)c4ccncc4)cc3)no2)cc1OC,-3.46,9.41%,0.06,42.6,50.8,2.85,2.92
c1ccc(C2NCCn3cccc32)cc1 (configuration not stated),-8.84,-13.7%,-2.82,99,98,0.21,2.74
CCOCCCn1cnc2c([nH]c3cc(OC)ccc32)c1=O,-14.1,-13.8%,-0.55,95.8,96.9,1.41,5.51
C=C1c2cc(CC)ccc2NC(=O)N1c1ccc(C)cc1,-6.46,-2.23%,3.36,97.9,101,0.37,0.61
CC(Sc1ccc2nnc(-c3ccc(F)cc3)n2n1)C(=O)O (configuration not stated),8.21,52.5% (active),-1.09,100,94.2,1.28,1.27
Cc1cc(=O)[nH]c(Cc2ccc(OC(C)C)cc2)n1,-6.43,-15.4%,-1.17,98.4,93.2,1.98,5.82

Structure (SMILES),growth inhibition [1] [%],growth inhibition [2],viability increase [3] [%],viability [4] [%],viability [5] [%],inhibition [6] [%],RAM network inhibition [7] [%]
CC1Cc2nc(SCC(=O)NCCc3ccccc3)n(C)c(=O)c2S1 (configuration not stated),-11.5,-1.29%,-2.25,100,104,1.77,2.27
CN(CC(=O)N1CCCCCC1)S(=O)(=O)c1cccc2cccnc12,-6.24,-27%,-4.51,101,82,2.14,-1.18
Clc1cccc(CSc2nnc(-c3ccccn3)n2Cc2ccco2)c1,-8.18,21.1%,-1.98,71.4,75.3,1.69,12.3
CCN1CCN(Cc2ccc(NC(=O)Nc3ccccc3OC)cc2)CC1,-1.11,4.37%,0.28,108,105,0.235,2.68
Cc1ccc(-c2ccc(CCC(=O)O)n2CC(=O)O)cc1,-3.08,-11.2%,-1.34,98.7,107,1.36,1.3
CCOC(=O)CC1C(=O)NCCN1Cc1cccc(C(F)(F)F)c1 (configuration not stated),-4.03,-3.95%,-1.61,97.4,86,1.66,-0.14
CCc1nnc(NC(=O)c2ccc(N3C(=O)CCC3=O)cc2)s1,-9.63,-14.9%,-1.98,101,94.7,1.32,2.48
COC(=O)c1ccc(NC(=O)CSc2nnc(COc3ccc4c(c3)CCCC4)o2)cc1,-2.11,-2.11%,-3.92,97.8,96.7,3.43,4.19
O=C(NC1CCCCCC1)c1nnc(Cc2ccc(Cl)cc2)o1,-12.1,0.195%,2.9,95.2,94.5,1.31,2.19
N#Cc1nc(COc2ccc(Br)cc2)oc1N1CCCCCC1,-13.1,3.57%,4.39,62.4,67.5,2.33,7.31
N#Cc1c2n(c3c(=O)n(CC(=O)c4ccc(Br)cc4)cnc13)CCCC2,-18.3,-5.47%,-0.17,86.1,86,0.885,2.03
COC(=O)c1cccc(NC(=O)C(C)N2C(=O)c3ccccc3C2=O)c1 (configuration not stated),-16.2,10.2%,-1.25,93.4,106,1.77,2.77
O=C(CSc1nnc(Cn2c(=O)sc3ccccc32)n1-c1ccccc1)N1CCCCCC1,-11.3,-4.95%,-2.95,91.7,81.7,2.22,6.65
COc1cccc(CNC(=O)Cn2cc3c(n2)CCCC3)c1,-7.1,4.65%,0.16,100,93.2,1.44,3.05
Cc1cccc(CCNC(=O)c2nnc(Cc3ccc(Cl)cc3)o2)c1,-3.04,1.66%,0.18,102,95.5,1.27,6.94
c1cncc(-c2nc3ccccn3c2Nc2ccc3c(c2)OCCO3)c1,-1.86,9.11%,-2.32,99.6,94.4,1.04,4.54
O=C(O)COc1ccc2c(c1)OCCO2,-7.81,-2.33%,0.55,99.2,107,1.04,-0.47
Cc1nc2ccccc2c(=O)n1NC(=O)c1c(O)c2ccccc2n(C)c1=O,-5.41,7.71%,-2.45,100,99,0.995,0.88
